Reference: ChEMBL document CHEMBL3875165, “Novel broad-spectrum and long-acting parenteral cephalosporins having an acyl cyanamide moiety at the C-3 terminal: Synthesis and structure-activity relationships” (Eur J Med Chem, 2016)
≈ marks a conversion by molar mass, not a printed value.

Tests used:
Staphylococcus aureus [1] = assay: Antibacterial activity against Staphylococcus aureus SMITH; type: functional
Method in brief: (§1)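 Agar dilution MIC on Sensitivity Disk Agar-N with 2-fold serial drug dilutions. Overnight Mueller Hinton broth cultures were diluted to about 10^6 CFU/mL, and 1 µL spots were applied. Plates were incubated 20 h at 37 °C before scoring.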

Pseudomonas aeruginosa [2] = assay: Antibacterial activity against Pseudomonas aeruginosa PAO1; type: functional; method in brief: as §1
Pseudomonas aeruginosa [3] = assay: Antibacterial activity against Pseudomonas aeruginosa SA24; type: functional; method in brief: as §1
Staphylococcus aureus [4] = assay: Antibacterial activity against methicillin-resistant Staphylococcus aureus SR3626; type: functional
Method in brief: (§2)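 Agar dilution on Sensitivity Disk Agar-N. Overnight Mueller Hinton broth cultures were diluted to about 10^6 CFU/mL, and 1 µL spots were placed on agar plates holding 2-fold serial dilutions of antibiotic. Plates were incubated 20 h at 37 °C and then MICs were scored.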

Escherichia coli [5] = assay: Antibacterial activity against Escherichia coli NIHJ JC-2; type: functional; method in brief: as §1
Staphylococcus aureus [6] = assay: Antibacterial activity against methicillin-resistant Staphylococcus aureus SR2030; type: functional; method in brief: as §2
[7] = AUC (0 to infinity) in monkey at 20 mg/kg, iv administered as bolus dose by HPLC method; type: ADME, organism-based, Macaca mulatta; design: dose 20 mg/kg, time infinity, route intravenous; details: rhesus monkey, in vivo
Method in brief: (§3)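 Three monkeys per group received a single iv bolus of 20 mg/kg (1 mL/kg). Plasma levels were measured by HPLC. AUC0-∞, CLtot and T1/2 came from a 2-compartment fit.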

[8] = Half life in mouse at 20 mg/kg, iv administered as bolus dose by band-culture bioassay; details: in vivo
[9] = Half life in monkey at 20 mg/kg, iv administered as bolus dose by HPLC method; type: ADME, organism-based, Macaca mulatta; details: rhesus monkey, in vivo; method in brief: as §3
[10] = AUC (0 to infinity) in mouse at 20 mg/kg, iv administered as bolus dose by band-culture bioassay; details: in vivo
Haemophilus influenzae [11] = assay: Antibacterial activity against beta-lactamase non-producing penicillin-resistant Haemophilus influenzae SR11435 after 20 hrs by agar dilution method; type: functional; details: SR11435, 20 h; method in brief: as §2
Streptococcus pneumoniae [12] = assay: Antibacterial activity against penicillin-susceptible Streptococcus pneumoniae SR16605 after 20 hrs by agar dilution method; type: functional; details: SR16605, 20 h; method in brief: as §2
Streptococcus pneumoniae [13] = assay: Antibacterial activity against penicillin-resistant Streptococcus pneumoniae SR16675 after 20 hrs by agar dilution method; type: functional; details: SR16675, 20 h; method in brief: as §2
Haemophilus influenzae [14] = assay: Antibacterial activity against beta-lactamase non-producing penicillin-resistant Haemophilus influenzae SR24106 after 20 hrs by agar dilution method; type: functional; details: SR24106, 20 h; method in brief: as §2
[15] = Protein binding in cynomolgus monkey plasma after 30 mins by ultra-filtration method; type: ADME, cell-free, Macaca fascicularis; details: read-out: PPB (converted)
Method in brief: (§4)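 Mouse or monkey plasma was adjusted to pH 7 with CO2 and spiked with compound to a final 10 µg/ml. It was incubated 30 min at 37 °C, then ultrafiltered by centrifugation at 3200 rpm for 30 min at 25 °C. Free drug in the filtrate was measured by bioassay to give the bound fraction.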

Streptococcus pneumoniae [16] = assay: Antibacterial activity against penicillin-resistant Streptococcus pneumoniae SR16750 after 20 hrs by agar dilution method; type: functional; details: SR16750, 20 h; method in brief: as §2
[17] = Total clearance in mouse at 20 mg/kg, iv administered as bolus dose by band-culture bioassay; details: in vivo
Moraxella catarrhalis = assay: Antibacterial activity against Moraxella catarrhalis SR24290 after 20 hrs by agar dilution method; type: functional; details: SR24290, 20 h; method in brief: as §1
[18] = Total clearance in monkey at 20 mg/kg, iv administered as bolus dose by HPLC method; type: ADME, organism-based, Macaca mulatta; details: rhesus monkey, in vivo; method in brief: as §3
[19] = Protein binding in ICR mouse plasma after 30 mins by ultra-filtration method; type: ADME, cell-free; details: read-out: PPB (converted); method in brief: as §4
Streptococcus pneumoniae [20] = assay: Antibacterial activity against penicillin-susceptible Streptococcus pneumoniae SR16605 infected in sc dosed mouse assessed as protection against bacterial infection by measuring increase in mouse survival administered 1 and 5 hrs post infection measured after 7 days; type: functional
Method in brief: (§5)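 Mouse septicemia model in six-week-old male Jcl:ICR mice (19 to 25 g). Mice were infected intraperitoneally with 0.5 mL of S. pneumoniae suspension in hog mucin. Compound was given subcutaneously 1 and 5 h after infection. Mortality was recorded over 7 days, and ED50 with 90% confidence limits was derived by the logit method.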

Streptococcus pneumoniae [21] = assay: Antibacterial activity against penicillin-resistant Streptococcus pneumoniae SR16754 infected in sc dosed mouse assessed as protection against bacterial infection by measuring increase in mouse survival administered 1 and 5 hrs post infection measured after 7 days; type: functional; method in brief: as §5
Streptococcus pneumoniae [22] = assay: Antibacterial activity against penicillin-resistant Streptococcus pneumoniae SR16754 after 20 hrs by agar dilution method; type: functional; details: SR16754, 20 h; method in brief: as §2
Staphylococcus aureus [23] = assay: Antibacterial activity against Staphylococcus aureus SMITH after 20 hrs by agar dilution method; type: functional; method in brief: as §1
Escherichia coli [24] = assay: Antibacterial activity against Escherichia coli NIHJ JC-2 after 20 hrs by agar dilution method; type: functional; details: NIHJ JC-2, 20 h; method in brief: as §1

SMILES	AUC [7]	half-life [8]	half-life [9]	AUC(0-inf) [10]	MIC (Haemophilus influenzae [11])	MIC (Streptococcus pneumoniae [13])	MIC (Haemophilus influenzae [14])	fraction unbound at 0.5 h [15]	MIC (Streptococcus pneumoniae [16])	clearance [17]	MIC (Moraxella catarrhalis)	clearance [18]	fraction unbound at 0.5 h [19]	MIC (Staphylococcus aureus [23])	MIC (Escherichia coli [24])	also measured
CCO/N=C(\C(=O)N[C@@H]1C(=O)N2C(C(=O)[O-])=C(C[n+]3ccc(-c4c[nH]c(C(=O)O)c4)cc3)CS[C@H]12)c1nsc(N)n1	–	–	–	–	–	–	–	–	–	–	–	–	–	–	–	MIC (Staphylococcus aureus [1]): 3.1 mg/L (≈ 5.18 µM); MIC (Pseudomonas aeruginosa [2]): 0.8 mg/L (≈ 1.34 µM); MIC (Pseudomonas aeruginosa [3]): 0.8 mg/L (≈ 1.34 µM); MIC (Staphylococcus aureus [4]): 25 mg/L (≈ 41.8 µM); MIC (Escherichia coli [5]): 0.05 mg/L (≈ 0.0835 µM); MIC (Staphylococcus aureus [6]): 12.5 mg/L (≈ 20.9 µM)
CCO/N=C(\C(=O)N[C@@H]1C(=O)N2C(C(=O)[O-])=C(C[n+]3ccc(-c4c[nH]c(C(=O)NC#N)c4)cc3)CS[C@H]12)c1nsc(N)n1	22 µg·h/mL	0.4 h	2 h	27.3 µg·h/mL	–	–	–	–	–	–	–	–	–	–	–	MIC (Staphylococcus aureus [1]): 1.6 mg/L (≈ 2.57 µM); MIC (Pseudomonas aeruginosa [2]): 0.8 mg/L (≈ 1.28 µM); MIC (Pseudomonas aeruginosa [3]): 0.4 mg/L (≈ 0.642 µM); MIC (Staphylococcus aureus [4]): 12.5 mg/L (≈ 20.1 µM); MIC (Escherichia coli [5]): 0.1 mg/L (≈ 0.161 µM); MIC (Staphylococcus aureus [6]): 12.5 mg/L (≈ 20.1 µM)
CO/N=C(\C(=O)N[C@@H]1C(=O)N2C(C(=O)O)=C(CSc3nc(=O)c(=O)[nH]n3C)CS[C@H]12)c1csc(N)n1 [CEFTRIAXONE]	21.9 µg·h/mL	0.64 h	1.95 h	60.8 µg·h/mL	0.125 mg/L (≈ 0.225 µM)	1 mg/L (≈ 1.8 µM)	0.25 mg/L (≈ 0.451 µM)	0.05	2 mg/L (≈ 3.61 µM)	0.329 L/h/kg	1 mg/L (≈ 1.8 µM)	0.0462 L/h/kg	0.06	2 mg/L (≈ 3.61 µM)	0.125 mg/L (≈ 0.225 µM)	MIC (Streptococcus pneumoniae [12]): 0.016 mg/L (≈ 0.0289 µM); ED50 (Streptococcus pneumoniae [20]): 0.11 mg/kg; ED50 (Streptococcus pneumoniae [21]): 5.65 mg/kg; MIC (Streptococcus pneumoniae [22]): 1 mg/L (≈ 1.8 µM)
CCO/N=C(\C(=O)N[C@@H]1C(=O)N2C(C(=O)[O-])=C(/C=C/C[n+]3cccc4cc(/C([O-])=N/C#N)ccc43)CS[C@H]12)c1csc(N)n1.[Na+]	8.2 µg·h/mL	0.95 h	1.74 h	12.9 µg·h/mL	0.031 mg/L	0.25 mg/L	0.125 mg/L	0.63	0.5 mg/L	1.54 L/h/kg	0.5 mg/L	0.125 L/h/kg	0.9	0.25 mg/L	0.125 mg/L	–
CCO/N=C(\C(=O)N[C@@H]1C(=O)N2C(C(=O)[O-])=C(/C=C/C[n+]3ccc(-c4cc(/C([O-])=N/C#N)n(C)n4)cc3)CS[C@H]12)c1csc(N)n1.[Na+]	21.8 µg·h/mL	0.82 h	2.96 h	21.3 µg·h/mL	0.063 mg/L	0.125 mg/L	0.25 mg/L	0.41	0.5 mg/L	0.792 L/h/kg	8 mg/L	0.0486 L/h/kg	0.59	0.5 mg/L	0.25 mg/L	–
CCO/N=C(\C(=O)N[C@@H]1C(=O)N2C(C(=O)[O-])=C(/C=C/C[n+]3cccc4cc(/C([O-])=N/C#N)[nH]c43)CS[C@H]12)c1csc(N)n1.[Na+]	29.2 µg·h/mL	0.64 h	4.35 h	22.2 µg·h/mL	0.063 mg/L	0.25 mg/L	0.25 mg/L	0.06	0.5 mg/L	0.9 L/h/kg	0.5 mg/L	0.0342 L/h/kg	0.67	0.5 mg/L	0.125 mg/L	–
CCO/N=C(\C(=O)N[C@@H]1C(=O)N2C(C(=O)[O-])=C(/C=C/C[n+]3ccc(-n4ccc(/C([O-])=N/C#N)n4)cc3)CS[C@H]12)c1csc(N)n1.[Na+]	32.1 µg·h/mL	0.87 h	2.8 h	16.8 µg·h/mL	0.063 mg/L	0.25 mg/L	0.125 mg/L	0.14	0.5 mg/L	1.19 L/h/kg	2 mg/L	0.0324 L/h/kg	0.86	0.5 mg/L	0.125 mg/L	–
